Measured values published in ChEMBL document CHEMBL3272245, “Potent reversible anticholinesterase agents. Bis- and mono-N-substituted benzoquinolinium halides” (J Med Chem, 1977).

Assays:
Butyrylcholinesterase [1] = biological target: T1, Butyrylcholinesterase (Equus caballus, UniProt Q9N1N9); experiment: Reversible mixed-type inhibition of horse serum butyrylcholinesterase using acetylcholine bromide as substrate by Lineweaver-Burk plot analysis
Butyrylcholinesterase [2] = biological target: T1, Butyrylcholinesterase; experiment: Reversible mixed-type inhibition of horse serum butyrylcholinesterase using acetylcholine bromide as substrate assessed as free enzyme-inhibitor complex by Lineweaver-Burk plot analysis
Acetylcholinesterase [3] = biological target: T2, Acetylcholinesterase (Electrophorus electricus, UniProt O42275); experiment: Reversible mixed-type inhibition of electric eel acetylcholinesterase using acetylcholine bromide as substrate assessed as free enzyme-inhibitor complex by Lineweaver-Burk plot analysis
Acetylcholinesterase [4] = biological target: T2, Acetylcholinesterase; experiment: Reversible mixed-type inhibition of electric eel acetylcholinesterase using acetylcholine bromide as substrate by Lineweaver-Burk plot analysis
Acetylcholinesterase [5] = biological target: T2, Acetylcholinesterase; experiment: Mixed-type inhibition of electric eel acetylcholinesterase using acetylcholine bromide as substrate assessed as free enzyme-inhibitor complex by Lineweaver-Burk plot analysis
Acetylcholinesterase [6] = biological target: T2, Acetylcholinesterase; experiment: Mixed-type inhibition of electric eel acetylcholinesterase using acetylcholine bromide as substrate by Lineweaver-Burk plot analysis
Butyrylcholinesterase [7] = biological target: T1, Butyrylcholinesterase; experiment: Mixed-type inhibition of horse serum butyrylcholinesterase using acetylcholine bromide as substrate by Lineweaver-Burk plot analysis
Butyrylcholinesterase [8] = biological target: T1, Butyrylcholinesterase; experiment: Mixed-type inhibition of horse serum butyrylcholinesterase using acetylcholine bromide as substrate assessed as free enzyme-inhibitor complex by Lineweaver-Burk plot analysis
Acetylcholinesterase [9] = biological target: T2, Acetylcholinesterase; experiment: Reversible competitive inhibition of electric eel acetylcholinesterase using acetylcholine bromide as substrate assessed as free enzyme-inhibitor complex by Lineweaver-Burk plot analysis
Butyrylcholinesterase [10] = biological target: T1, Butyrylcholinesterase; experiment: Reversible competitive inhibition of horse serum butyrylcholinesterase using acetylcholine bromide as substrate assessed as free enzyme-inhibitor complex by Lineweaver-Burk plot analysis
Acetylcholinesterase [11] = biological target: T2, Acetylcholinesterase; experiment: Mixed-type inhibition of electric eel acetylcholinesterase using acetylcholine bromide as substrate assessed as […] by Lineweaver-Burk plot analysis
In short: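 Electric eel electric-organ acetylcholinesterase (0.1 unit per 10 mL reaction) added to five inhibitor concentrations each mixed with acetylcholine bromide, e.g. 0.1, 0.15, 0.25, 0.4, 0.8 mM final. Initial hydrolysis rates over 4 min at 25 °C by pH-stat titration. Lineweaver-Burk analysis; Km from inhibitor-free runs.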

T1 sequence (Q9N1N9 whole entry): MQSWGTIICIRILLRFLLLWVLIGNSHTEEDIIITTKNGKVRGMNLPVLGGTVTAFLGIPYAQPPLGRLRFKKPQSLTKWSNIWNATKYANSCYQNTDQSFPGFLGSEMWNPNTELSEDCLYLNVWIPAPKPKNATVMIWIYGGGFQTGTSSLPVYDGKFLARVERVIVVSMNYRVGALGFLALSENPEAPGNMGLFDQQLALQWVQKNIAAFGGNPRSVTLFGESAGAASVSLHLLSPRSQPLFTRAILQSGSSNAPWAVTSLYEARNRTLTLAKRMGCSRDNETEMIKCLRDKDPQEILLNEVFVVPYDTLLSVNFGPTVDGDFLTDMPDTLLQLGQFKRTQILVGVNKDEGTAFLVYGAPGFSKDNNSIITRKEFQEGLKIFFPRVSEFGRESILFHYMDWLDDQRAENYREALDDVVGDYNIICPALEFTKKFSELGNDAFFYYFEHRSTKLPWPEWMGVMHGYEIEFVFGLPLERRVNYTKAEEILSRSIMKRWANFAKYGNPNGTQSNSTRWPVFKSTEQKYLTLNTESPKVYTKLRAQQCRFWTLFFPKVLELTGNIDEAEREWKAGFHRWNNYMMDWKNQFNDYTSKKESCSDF
T2 sequence (O42275 whole entry): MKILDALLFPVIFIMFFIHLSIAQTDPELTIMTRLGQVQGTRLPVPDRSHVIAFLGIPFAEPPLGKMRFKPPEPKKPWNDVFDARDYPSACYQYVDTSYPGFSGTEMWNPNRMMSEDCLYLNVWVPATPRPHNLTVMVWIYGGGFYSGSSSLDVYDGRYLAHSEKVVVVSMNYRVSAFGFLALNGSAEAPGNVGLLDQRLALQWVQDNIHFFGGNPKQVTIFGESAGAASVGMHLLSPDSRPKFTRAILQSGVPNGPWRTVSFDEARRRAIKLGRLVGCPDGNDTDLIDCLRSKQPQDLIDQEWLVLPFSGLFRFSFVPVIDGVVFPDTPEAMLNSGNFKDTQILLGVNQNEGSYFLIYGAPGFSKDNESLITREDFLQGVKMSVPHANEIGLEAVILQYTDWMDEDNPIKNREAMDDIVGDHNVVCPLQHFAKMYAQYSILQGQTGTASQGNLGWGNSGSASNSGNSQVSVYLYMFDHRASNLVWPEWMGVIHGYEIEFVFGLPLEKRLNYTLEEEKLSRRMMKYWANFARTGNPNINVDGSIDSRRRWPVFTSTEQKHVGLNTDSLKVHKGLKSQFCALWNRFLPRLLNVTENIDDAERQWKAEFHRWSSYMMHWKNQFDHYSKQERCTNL

| Compound | Ki (Butyrylcholinesterase [1]) [µM] | Ki (Butyrylcholinesterase [2]) [µM] | Ki (Acetylcholinesterase [3]) [µM] | Ki (Acetylcholinesterase [4]) [µM] | further results |
| --- | --- | --- | --- | --- | --- |
| c1ccc2c(c1)cc1ccccc1[n+]2CCCCCC[n+]1c2ccccc2cc2ccccc21 | 0.024 | 0.0073 | 0.0021 | 0.0021 | – |
| C[N+](C)(CCCCCC[N+](C)(C)Cc1ccc(-c2ccccc2)cc1)Cc1ccc(-c2ccccc2)cc1 | – | – | – | – | Ki (Acetylcholinesterase [5]): 39 µM; Ki (Acetylcholinesterase [6]): 120 µM; Ki (Butyrylcholinesterase [7]): 7.9 µM; Ki (Butyrylcholinesterase [8]): 1.5 µM |
| c1ccc2c(c1)c[n+](CCCCCC[n+]1cc3ccccc3c3ccccc31)c1ccccc21 | 0.091 | 0.027 | 0.0066 | 0.0066 | – |
| c1ccc2c(c1)ccc1c2ccc[n+]1CCCCCC[n+]1cccc2c3ccccc3ccc21 | 1.5 | 0.36 | 0.01 | 0.072 | – |
| c1ccc2c(c1)c[n+](Cc1ccc(C[n+]3cc4ccccc4c4ccccc43)cc1)c1ccccc21 | 0.23 | 0.057 | 0.18 | 0.71 | – |
| C[n+]1cc2ccccc2c2ccccc21 | 6.4 | 1.1 | 5.6 | 25.5 | – |
| CCC[n+]1cc2ccccc2c2ccccc21 | 7.5 | 1.3 | 3.2 | 13.6 | – |
| CC(C)[n+]1cc2ccccc2c2ccccc21 | 4.8 | 1.5 | 22 | 97 | – |
| CCCCCC[n+]1cc2ccccc2c2ccccc21 | 0.9 | 0.12 | 0.53 | 1.8 | – |
| c1ccc(C[n+]2cc3ccccc3c3ccccc32)cc1 | 0.26 | 0.061 | 0.25 | 0.95 | – |
| c1ccc(CC[n+]2cc3ccccc3c3ccccc32)cc1 | 0.31 | 0.054 | 0.28 | 0.78 | – |
| OCC[n+]1cc2ccccc2c2ccccc21 | 98.4 | 37 | 31 | 45 | – |
| O=C(O)C[n+]1cc2ccccc2c2ccccc21 | 86 | 41 | 12 | 72.4 | – |
| CC(=O)OCC[n+]1cc2ccccc2c2ccccc21 | – | – | – | – | Ki (Acetylcholinesterase [9]): 0.38 µM; Ki (Butyrylcholinesterase [10]): 0.12 µM |
| C[n+]1cccc2c3ccccc3ccc21 | 34 | 5.4 | 8.9 | 25.4 | – |
| c1ccc(C[n+]2cccc3c4ccccc4ccc32)cc1 | 5.6 | 0.86 | 9.3 | 37.4 | – |
| c1ccc(CC[n+]2cccc3c4ccccc4ccc32)cc1 | 4.9 | 0.92 | 1.8 | 18.5 | – |
| OCC[n+]1cccc2c3ccccc3ccc21 | 210 | 79 | 83 | 160 | – |
| CC(=O)OCC[n+]1cccc2c3ccccc3ccc21 | – | – | – | – | Ki (Acetylcholinesterase [9]): 0.95 µM; Ki (Butyrylcholinesterase [10]): 0.82 µM |
| C[n+]1cccc2ccc3ccccc3c21 | 230 | 32 | 18 | 140 | – |
| OCC[n+]1cccc2ccc3ccccc3c21 | 410 | 110 | 150 | 360 | – |
| C[n+]1c2ccccc2cc2ccccc21 | 1.7 | 0.24 | 0.5 | 2.8 | – |
| OCC[n+]1c2ccccc2cc2ccccc21 | 7.2 | 1.3 | 2.9 | 9.6 | – |
| CC(=O)OCC[n+]1c2ccccc2cc2ccccc21 | – | – | – | – | Ki (Acetylcholinesterase [9]): 0.021 µM; Ki (Butyrylcholinesterase [10]): 0.011 µM |
| CC(=O)OCC[n+]1ccccc1 | – | 120 | 320 | – | Ki (Acetylcholinesterase [5]): 320 µM; Ki (Acetylcholinesterase [9]): 0.021 µM; Ki (Butyrylcholinesterase [8]): 120 µM; Ki (Butyrylcholinesterase [10]): 0.011 µM |
| c1cc[n+](CCCCCC[n+]2ccccc2)cc1 | – | – | – | – | Ki (Acetylcholinesterase [11]): 16000 µM; Ki (Butyrylcholinesterase [7]): 620 µM; Ki (Butyrylcholinesterase [8]): 120 µM |
| C[N+](C)(CCCCCC[N+](C)(C)C1c2ccccc2-c2ccccc21)C1c2ccccc2-c2ccccc21 [HEXAFLUORENIUM BROMIDE] | 0.89 | 0.34 | 1.3 | 1.3 | – |
